# “And” between values parts separate entries of the source, which are not always exact repeats. Identical values can stand only once. The source made the active and inactive calls.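 The calls were made as follows, unless noted: active = viability at or under a set limit in both replicates, limit being median viability minus 3 SD (cut at about 48% in these data, passing the limit was not always enough); inconclusive = at or under the limit in just one replicate; inactive = at or above the limit in both replicates.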
# How the values were obtained:
# [1] = reduced viability of SK-BR-3 breast cancer cells – cell-based, 24 h, human, pilot screen (AID 572;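 active = viability at or below 10% of carrier control in both of two separate runs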;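 also: compound exposure lasted between 18 and 24 h rather than exactly 24 h; 100% = carrier-treated control wells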); details: SK-BR-3 viability, CellTiter-Glo luminescence, at 10 µM, stronger effect = lower value
# [2] = HUVEC growth inhibition – cell-based, human, primary screen (AID 575;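 active = viability at or below 30% in both replicate assays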;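 also: 100% = median of untreated cell wells with 0.1% DMSO on each plate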); details: HUVEC proliferation, CellTiter-Glo luminescence, 72 h; at 10 µM; stronger effect = lower value
# Method in brief: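 Assay system: primary human umbilical vein endothelial cells / Buffer or medium: endothelial basal medium with 2% FBS plus growth supplements / Compound dosing: one dose, 10 µM final, 0.1% DMSO / Timing: 72 h treatment at 37 °C / Signal: CTG luminescence / Benchmarks: 32 DMSO-only cell-control wells (high), 32 MePR drug-control wells (low) per plate / Plate: collagen-coated 384-well format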
# [3] = H69AR cell proliferation blockers – human, duplicate replicates, primary screen (AID 580); details: H69AR lung tumor cells viability, ATP luminescence, 72 h; at 10 µM; stronger effect = lower value;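 also: 100% = mean luminescence of untreated wells and 0% = no signal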
# [4] = MRP1 drug-resistance reversers in H69AR cells – cell-based, doxorubicin co-treatment, pilot screen (AID 601;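 active = viability loss from added drug above about 55%, and viability with drug at most 40%, in both replicates, limit read from the data, passing the limit was not always enough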); details: CellTiter-Glo, 72 h, at 10 µM; for differential viability (reversal): stronger effect = higher value
# [5] = yeast transport mutant growth inhibition pilot in 384-well plates, post-Golgi transport modulator project (AID 636; in the data active = inhibition above about 31%); details: absorbance 615 nm, about 18 h, stronger effect = higher value
# [6] = growth suppression of yeast trafficking mutant, preliminary HTS, modulators of trafficking downstream of Golgi apparatus project, 1536-format plate, OD 615 nm (AID 637; in the data active = inhibition above about 30%); details: yeast transport mutant growth, absorbance 615 nm, 18 h; stronger effect = higher value
# [7] = H69AR cells + 2 uM doxorubicin, measured here: viability with 2 uM doxorubicin, stronger effect = lower value
# [8] = H69AR cells, compound alone cytotoxicity
SMILES,viability [1],viability [2],viability [3],differential viability (reversal) ([4]; H69AR cells + 2 uM doxorubicin),"viability [4, 7]","viability [4, 8]",inhibition [5],inhibition [6]
CN(C)C(=O)Oc1cccc([N+](C)(C)C)c1,62% (inactive) and 92% (inactive),97.5% (inactive) and 92% (inactive),94.7% (inactive) and 120% (inactive),-1.94% (inactive) and 17.4% (inactive),96.6% and 103%,94.7% and 120%,-5.06% (inactive) and -2.21% (inactive),-4% (inactive) and -5.83% (inactive)
Cn1c(C(=O)OCC(=O)NCC2CCCO2)cc2sccc21 (centres undefined),85% (inactive),113% (inactive),92.7% (inactive),3.19% (inactive),89.6%,92.7%,-9.04% (inactive),2.9% (inactive)
COC(=O)C1=C(C)N(Cc2ccco2)C(=O)C1,96% (inactive),103% (inactive),96.1% (inactive),5.42% (inactive),90.7%,96.1%,-7.53% (inactive),5.82% (inactive)
CCCCCC(=O)N(CN1C(=O)CCC1=O)c1ccccc1,93% (inactive),104% (inactive),90.9% (inactive),3.52% (inactive),87.4%,90.9%,-7.3% (inactive),-0.73% (inactive)
C/C(=C\c1ccco1)C1C(C#N)=C(N)OC2=C1C(=O)CC(C)(C)C2 (centres undefined),110% (inactive),108% (inactive),80.1% (inactive),-9.17% (inactive),89.2%,80.1%,-7.43% (inactive),1.09% (inactive)
NS(=O)(=O)c1ccc(C(=O)O)cc1,92% (inactive),93.4% (inactive),99% (inactive),11.6% (inactive),87.5%,99%,5.45% (inactive),-5.33% (inactive)
Cc1occc1C(=O)Nc1nnc(C2CCCCC2)s1,109% (inactive),93.1% (inactive),93.7% (inactive),14.1% (inactive),79.6%,93.7%,-2.74% (inactive),10.7% (inactive)
CC(=O)OCC1=C(C(=O)O)N2C(=O)[C@@H](NC(=O)Cc3cccs3)[C@H]2SC1,141% (inactive),94.8% (inactive),94.2% (inactive),3.98% (inactive),90.2%,94.2%,-4.81% (inactive),8.5% (inactive)
CC(C)C12CN3CC(C(C)C)(CN(C1)C3c1ccc3c(c1)OCO3)C2=O (centres undefined),117% (inactive),91.8% (inactive),85.5% (inactive),-0.655% (inactive),86.2%,85.5%,-1.6% (inactive),0.18% (inactive)
C/C=C(\C)c1nnc(NC(=O)OCC)s1,94% (inactive),117% (inactive),96.4% (inactive),6.96% (inactive),89.4%,96.4%,-2.84% (inactive),-0.91% (inactive)
O=C(Cn1c(=O)n(CC2CCCO2)c(=O)c2ccccc21)c1ccccc1 (centres undefined),121% (inactive),79.1% (inactive),81.5% (inactive),-7.53% (inactive),89%,81.5%,-1.17% (inactive),6.39% (inactive)
O=C(CCCCn1c(=O)c2ccccc2n(Cc2ccc(Cl)cc2)c1=O)NCc1ccco1,100% (inactive),38.6% (inactive),29.6% (active),-13.4% (inactive),43%,29.6%,-1.17% (inactive),-2.95% (inactive)
COc1ccc(NC(=O)CCc2ccccc2)cc1NC(=O)c1ccco1,64% (inactive),58.4% (inactive),56.6% (inactive),-20.6% (inactive),77.2%,56.6%,-7.12% (inactive),9.68% (inactive)
COc1ccc(CN(Cc2cc3cc4c(cc3[nH]c2=O)OCO4)C(=O)NC2CCCCC2)cc1,85% (inactive),63.9% (inactive),96.9% (inactive),0.835% (inactive),96%,96.9%,1.22% (inactive),-1.27% (inactive)
CC(C)(C)NC(=O)C(Cc1ccccc1)NS(=O)(=O)c1cccc2nsnc12 (centres undefined),87% (inactive),105% (inactive),87.8% (inactive),-7.5% (inactive),95.3%,87.8%,-9.86% (inactive),-1.09% (inactive)
Cc1cc(C)n(Cc2cc(C)c(Cn3nc(C)cc3C)cc2C)n1,99% (inactive),101% (inactive),106% (inactive),12.2% (inactive),93.9%,106%,-4.73% (inactive),1.64% (inactive)
O=C(NC(C(=O)c1ccccc1)N1CCOCC1)c1cccs1 (centres undefined),87% (inactive),100% (inactive),96% (inactive),15% (inactive),81%,96%,-1.22% (inactive),-4.36% (inactive)

SMILES,viability [1],viability [2],viability [3],differential viability (reversal) ([4]; H69AR cells + 2 uM doxorubicin),"viability [4, 7]","viability [4, 8]",inhibition [5],inhibition [6]
COC(=O)c1ccccc1NC(=O)COc1ccc(S(=O)(=O)N2CCCC2)cc1C,90% (inactive),87.1% (inactive),74.4% (inactive),8.04% (inactive),66.4%,74.4%,-3.03% (inactive),3.83% (inactive)
COc1ccc(CCN2CC(O)=C(c3nc4ccccc4c(=O)[nH]3)C2=N)cc1OC,105% (inactive),85.6% (inactive),80.8% (inactive),-4.8% (inactive),85.6%,80.8%,-1.95% (inactive),1.8% (inactive)
CCC(=O)c1ccc(O)cc1,96% (inactive),97% (inactive),97.1% (inactive),-3.6% (inactive),101%,97.1%,-0.13% (inactive),3.33% (inactive)
CCCC1Cc2c(sc3ncnc(N)c23)CO1 (centres undefined),111% (inactive),94.5% (inactive),90.9% (inactive),-10.3% (inactive),101%,90.9%,-0.14% (inactive),-0.73% (inactive)
COC(=O)CN(Cc1ccco1)S(=O)(=O)c1ccccc1,98% (inactive),102% (inactive),77.6% (inactive),-3.33% (inactive),80.9%,77.6%,-2.67% (inactive),-0.91% (inactive)
Cc1ccc2nc(C3CCN(CC(=O)N4CCCCCC4)CC3)[nH]c2c1,84% (inactive),108% (inactive),96.3% (inactive),-10.6% (inactive),107%,96.3%,-1.1% (inactive),0.73% (inactive)
CCCNC(=O)NC1C(NC(=O)NCCC)N(C)C(=O)N1C (centres undefined),86% (inactive),104% (inactive),105% (inactive),14.2% (inactive),90.7%,105%,-1.04% (inactive),-0.49% (inactive)
CCOC(=O)Cc1nnc(Nc2cccc(O)c2)c2ccccc12,98% (inactive),95.4% (inactive),106% (inactive),20.6% (inactive),85.8%,106%,-3.65% (inactive),0% (inactive)
CC1CCCCN1C(=O)Cn1nnc(-c2cccnc2)n1 (centres undefined),92% (inactive),97.2% (inactive),103% (inactive),8.68% (inactive),94.6%,103%,-7.81% (inactive),-1.13% (inactive)
C=C(C)Cn1c(CCCNC(=O)C(C)(C)C)nc2ccccc21,104% (inactive),92.9% (inactive),102% (inactive),0.305% (inactive),101%,102%,-3.47% (inactive),-4% (inactive)
c1ccc(-c2cc(CSc3nc4ccccc4[nH]3)on2)cc1,94% (inactive),91.8% (inactive),102% (inactive),15.5% (inactive),86.5%,102%,-6.13% (inactive),3.09% (inactive)
CCOc1ccc(NC(=O)CSc2nc3cccnc3n2CC)cc1,103% (inactive),114% (inactive),81.4% (inactive),-0.765% (inactive),82.2%,81.4%,-3.77% (inactive),4.1% (inactive)
Cc1ccc(C2=Nc3ccccc3NC(C)(c3ccc(C)o3)C2)o1 (centres undefined),95% (inactive),79% (inactive),64% (inactive),-10.7% (inactive),74.7%,64%,3.97% (inactive),27.1% (inactive)
O=C(COC(=O)c1ccccc1C(=O)c1ccccc1)c1ccco1,59% (inactive),105% (inactive),90.3% (inactive),2.52% (inactive),87.8%,90.3%,-1.1% (inactive),2.36% (inactive)
COC(=O)CSc1nnc(-c2cccs2)n1-c1ccc(Cl)cc1,88% (inactive),93.8% (inactive),89.8% (inactive),6.75% (inactive),83.1%,89.8%,-8.49% (inactive),-4.68% (inactive)
COc1ccccc1OCCOCCn1cnc2ccccc2c1=O,87% (inactive),93.8% (inactive),87.7% (inactive),-3.44% (inactive),91.1%,87.7%,-5.75% (inactive),0.97% (inactive)

# Reference: PubChem BioAssay
